# Legend:
# Nociceptin receptor [1] = target: T1, Nociceptin receptor (Homo sapiens, UniProt P41146); assay: Displacement of [125I]Tyr14-NC/OFQ from human ORL1 receptor
# Summary of the method: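 Membrane fractions of CHO cells expressing human ORL1; binding affinity from displacement of radioligand [125I]Tyr14-NC/OFQ.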
# [2] = target: Voltage-gated inwardly rectifying potassium channel KCNH2 (Homo sapiens, UniProt Q12809); assay: Displacement of [35S]MK499 from human ERG expressed in HEK293 cells
# Nociceptin receptor [3] = target: T1, Nociceptin receptor; assay: Antagonist activity at ORL1 receptor expressed in CHO cells assessed as inhibition of NC/OFQ-stimulated [35S]GTPgammaS binding; format: functional, cell-based
# Summary of the method: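 Membrane fractions of CHO cells expressing ORL1 used; functional activity measured by [35S]GTPγS binding to G proteins.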
# [4] = Lipophilicity, log D at pH 7.4 by shake-flask method; format: physicochemical; details: buffer
# Mu-type opioid receptor = Mu-type opioid receptor (Homo sapiens, UniProt P35372); assay: Displacement of [3H]diprenorphin from human cloned mu opioid receptor expressed in CHO cells; format: cell-based
# Mu-type opioid receptor, sequence (P35372 whole entry): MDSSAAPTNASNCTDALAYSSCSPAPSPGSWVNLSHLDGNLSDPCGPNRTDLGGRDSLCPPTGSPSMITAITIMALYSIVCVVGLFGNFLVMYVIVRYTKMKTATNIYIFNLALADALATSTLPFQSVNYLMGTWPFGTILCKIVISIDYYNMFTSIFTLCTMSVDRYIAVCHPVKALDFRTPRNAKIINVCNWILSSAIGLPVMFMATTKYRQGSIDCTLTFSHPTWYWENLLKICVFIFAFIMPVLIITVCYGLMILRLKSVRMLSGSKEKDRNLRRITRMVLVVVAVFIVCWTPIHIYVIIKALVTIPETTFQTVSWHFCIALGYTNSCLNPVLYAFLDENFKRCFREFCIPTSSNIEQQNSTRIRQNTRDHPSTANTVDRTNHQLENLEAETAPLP
# [5] = target: Kappa-type opioid receptor (Homo sapiens, UniProt P41145); assay: Displacement of [3H]U69593 from human cloned kappa opioid receptor expressed in CHO cells; format: cell-based
# Kappa-type opioid receptor, sequence (P41145 whole entry): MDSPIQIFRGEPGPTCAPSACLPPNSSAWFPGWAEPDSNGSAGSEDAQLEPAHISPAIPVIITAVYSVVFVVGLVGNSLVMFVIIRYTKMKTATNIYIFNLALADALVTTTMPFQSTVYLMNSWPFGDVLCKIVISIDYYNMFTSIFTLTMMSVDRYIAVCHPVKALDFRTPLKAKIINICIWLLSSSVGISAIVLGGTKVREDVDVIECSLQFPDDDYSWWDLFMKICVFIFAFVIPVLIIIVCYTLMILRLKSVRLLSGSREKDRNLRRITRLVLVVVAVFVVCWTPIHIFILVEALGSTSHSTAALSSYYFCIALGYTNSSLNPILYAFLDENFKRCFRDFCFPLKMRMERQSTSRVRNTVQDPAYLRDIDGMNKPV
# T1 sequence (P41146 whole entry): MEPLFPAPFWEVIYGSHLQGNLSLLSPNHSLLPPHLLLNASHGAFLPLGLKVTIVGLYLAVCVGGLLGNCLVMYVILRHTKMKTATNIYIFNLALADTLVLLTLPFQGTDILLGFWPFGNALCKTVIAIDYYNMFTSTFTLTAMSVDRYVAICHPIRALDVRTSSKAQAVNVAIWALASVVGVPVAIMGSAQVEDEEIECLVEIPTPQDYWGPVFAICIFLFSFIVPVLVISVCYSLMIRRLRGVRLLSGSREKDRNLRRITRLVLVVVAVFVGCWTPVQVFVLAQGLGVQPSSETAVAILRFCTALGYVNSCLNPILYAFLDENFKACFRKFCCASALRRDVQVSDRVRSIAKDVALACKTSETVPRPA
# Voltage-gated inwardly rectifying potassium channel KCNH2, sequence (Q12809 whole entry): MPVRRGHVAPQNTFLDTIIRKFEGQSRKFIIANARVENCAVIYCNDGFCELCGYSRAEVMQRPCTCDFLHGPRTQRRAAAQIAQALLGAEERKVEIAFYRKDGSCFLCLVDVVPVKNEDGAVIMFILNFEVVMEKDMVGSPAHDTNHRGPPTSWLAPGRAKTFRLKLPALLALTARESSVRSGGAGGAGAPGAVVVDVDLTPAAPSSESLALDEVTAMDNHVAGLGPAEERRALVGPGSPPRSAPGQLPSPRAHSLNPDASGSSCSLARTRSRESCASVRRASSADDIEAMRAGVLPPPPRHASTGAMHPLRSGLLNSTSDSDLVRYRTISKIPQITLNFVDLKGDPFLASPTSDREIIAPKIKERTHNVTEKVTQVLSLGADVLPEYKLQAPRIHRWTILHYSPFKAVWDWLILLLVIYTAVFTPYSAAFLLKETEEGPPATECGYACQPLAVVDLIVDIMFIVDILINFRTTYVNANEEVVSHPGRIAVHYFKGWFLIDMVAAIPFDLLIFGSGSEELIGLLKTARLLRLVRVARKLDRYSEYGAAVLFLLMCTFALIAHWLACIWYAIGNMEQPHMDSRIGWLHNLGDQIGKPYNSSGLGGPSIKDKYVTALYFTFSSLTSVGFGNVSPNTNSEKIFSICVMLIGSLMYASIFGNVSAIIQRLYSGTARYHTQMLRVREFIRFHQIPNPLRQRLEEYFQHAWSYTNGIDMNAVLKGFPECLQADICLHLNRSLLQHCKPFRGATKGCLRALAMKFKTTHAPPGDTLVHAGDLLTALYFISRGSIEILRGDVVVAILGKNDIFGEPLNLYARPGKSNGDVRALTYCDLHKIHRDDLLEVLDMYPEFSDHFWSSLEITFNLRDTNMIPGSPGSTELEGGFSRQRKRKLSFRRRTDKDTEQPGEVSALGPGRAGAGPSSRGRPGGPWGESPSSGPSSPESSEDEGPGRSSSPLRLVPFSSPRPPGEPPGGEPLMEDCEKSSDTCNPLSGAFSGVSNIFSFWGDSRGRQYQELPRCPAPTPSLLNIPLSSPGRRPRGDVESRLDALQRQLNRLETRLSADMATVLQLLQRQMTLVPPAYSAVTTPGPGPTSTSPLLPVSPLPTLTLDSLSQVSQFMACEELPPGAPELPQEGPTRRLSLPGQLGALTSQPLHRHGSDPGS
SMILES,IC50 (Nociceptin receptor [1]),IC50 (Nociceptin receptor [3]),logD [4],IC50 (Mu-type opioid receptor),IC50 [5],IC50 [2]
C[C@@H]1CN(CC(F)F)CCN1c1cc2[nH]c(SC(C)(C)C)nc2cc1Cl,23 nM,,,,,> 10000 nM
CCN1CCN(c2cc3[nH]c(SC(C)(C)C)nc3cc2Cl)CC1,22 nM,,,,,
CCN1CCN(c2cc3[nH]c(SC(C)(C)CCNC(=O)OC)nc3cc2Cl)CC1,21 nM,8.6 nM,,,,
CCOC(=O)N1CCC(C)(Sc2nc3cc(Cl)c(N4CCN(CC)CC4)cc3[nH]2)CC1,4.3 nM,1.1 nM,,,,
CCN1CCN(c2cc3[nH]c(S[C@]4(C)CC[C@@H](c5nc(C)no5)CC4)nc3cc2Cl)CC1,1.7 nM,0.91 nM,3.8,,,
C[C@@H]1CN(CC#N)CCN1c1cc2[nH]c(SC(C)(C)C)nc2cc1Cl,61 nM,,,,,
CCN1CCN(c2cc3[nH]c(S[C@]4(C)CC[C@@H](c5nnn(C)n5)CC4)nc3cc2Cl)CC1,2.2 nM,0.9 nM,3.1,,,
C[C@@H]1CN(CCC#N)CCN1c1cc2[nH]c(SC(C)(C)C)nc2cc1Cl,27 nM,6.4 nM,,,,> 10000 nM
CCN1CCN(c2cc3[nH]c(S[C@]4(C)CC[C@@H](c5nnco5)CC4)nc3cc2Cl)CC1,1.1 nM,0.59 nM,,,,
CCN1CCN(c2cc3[nH]c(S[C@]4(C)CC[C@@H](c5nnc(C)o5)CC4)nc3cc2Cl)CC1,1.8 nM,7.1 nM,,,,
C[C@@H]1CN(CC(F)(F)F)CCN1c1cc2[nH]c(SC(C)(C)C)nc2cc1Cl,630 nM,,,,,
CCN1CCN(c2cc3[nH]c(SC(C)(C)C)nc3cc2Cl)[C@H](C)C1,9.2 nM,2.9 nM,,,,990 nM
C[C@@H]1CN(CCO)CCN1c1cc2[nH]c(SC(C)(C)C)nc2cc1Cl,,,,,,1600 nM
CCN1CCN(c2cc3[nH]c(S[C@]4(C)CC[C@@H](N5CCCC5=O)CC4)nc3cc2Cl)CC1,1.4 nM,0.55 nM,2.9,,,> 10000 nM
CC(=O)CN1CCN(c2cc3[nH]c(SC(C)(C)C)nc3cc2Cl)C(C)C1 (racemic),,41 nM,,,,> 10000 nM

# Further lines, with some results ahead:
IC50 (Nociceptin receptor [1]),IC50 (Nociceptin receptor [3]),logD [4],IC50 (Mu-type opioid receptor),IC50 [5],SMILES,IC50 [2]
0.81 nM,1.3 nM,2.7,840 nM,160 nM,CCN1CCN(c2cc3[nH]c(S[C@]4(C)CC[C@@H](N(C)C(C)=O)CC4)nc3cc2Cl)CC1,
2.1 nM,1.8 nM,2.5,,,CCN1CCN(c2cc3[nH]c(S[C@]4(C)CC[C@@H](NS(C)(=O)=O)CC4)nc3cc2Cl)CC1,> 10000 nM
1.9 nM,1.1 nM,2.5,,,CCN1CCN(c2cc3[nH]c(S[C@]4(C)CC[C@@H](NC(C)=O)CC4)nc3cc2Cl)CC1,> 10000 nM
9.5 nM,2.1 nM,,,,CCN1CCN(c2cc3[nH]c(S[C@]4(C)CC[C@H](NC(=O)OC)CC4)nc3cc2Cl)CC1,1500 nM
2.4 nM,0.72 nM,3.4,,,CCN1CCN(c2cc3[nH]c(S[C@]4(C)CC[C@@H](NC(=O)OC)CC4)nc3cc2Cl)CC1,3500 nM
1 nM,1.1 nM,,,,CCN1CCN(c2cc3[nH]c(S[C@]4(C)CC[C@@H](C(=O)NC)CC4)nc3cc2Cl)CC1,> 10000 nM
6.9 nM,4 nM,,,,CCN1CCN(c2cc3[nH]c(S[C@]4(C)CC[C@@H](S(C)(=O)=O)CC4)nc3cc2Cl)CC1,> 10000 nM
7.4 nM,3.7 nM,2.3,,,CCN1CCN(c2cc3[nH]c(S[C@]4(C)CC[C@@H](c5nnnn5C)CC4)nc3cc2Cl)CC1,
,46 nM,,,,CCN1CCN(c2cc3[nH]c(SC4(C)CCC(NC(=O)OC)C4)nc3cc2Cl)CC1 (racemic),

# Reference: ChEMBL document CHEMBL1136886, “Optimization of benzimidazole series as opioid receptor-like 1 (ORL1) antagonists: SAR study directed toward improvement of selectivity over hERG activity” (Bioorg Med Chem Lett, 2009)
